The results in this text go back to ChEMBL document CHEMBL4359913, “Identification and characterization of benzo[d]oxazol-2(3H)-one derivatives as the first potent and selective small-molecule inhibitors of chromodomain protein CDYL” (Eur J Med Chem, 2019).

pKd: −log10 of the molar value. Calls of active or inactive are those of the source. No cut-off for these calls is given here.

Assay [1] concerns the target T1, Chromodomain Y-like protein (Homo sapiens) (UniProt Q9Y232).
T1 sequence (whole entry): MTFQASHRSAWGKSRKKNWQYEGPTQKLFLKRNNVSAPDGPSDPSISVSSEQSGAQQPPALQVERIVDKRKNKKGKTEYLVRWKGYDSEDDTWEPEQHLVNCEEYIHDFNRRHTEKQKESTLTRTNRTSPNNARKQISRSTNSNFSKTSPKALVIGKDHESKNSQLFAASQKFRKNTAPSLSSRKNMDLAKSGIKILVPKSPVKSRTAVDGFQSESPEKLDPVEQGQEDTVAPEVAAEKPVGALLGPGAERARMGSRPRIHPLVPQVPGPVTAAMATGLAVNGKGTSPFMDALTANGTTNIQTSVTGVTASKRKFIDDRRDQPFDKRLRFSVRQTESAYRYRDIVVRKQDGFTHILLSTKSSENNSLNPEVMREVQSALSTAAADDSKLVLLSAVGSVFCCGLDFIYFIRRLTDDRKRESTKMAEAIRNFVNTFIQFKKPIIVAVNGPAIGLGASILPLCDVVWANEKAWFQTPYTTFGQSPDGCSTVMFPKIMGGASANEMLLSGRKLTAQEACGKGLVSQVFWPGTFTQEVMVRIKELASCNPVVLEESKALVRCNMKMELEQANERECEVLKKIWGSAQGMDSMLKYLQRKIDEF
Description: Inhibition of CDYL in human SH-SY5Y cells assessed as decrease in enrichment of H3K27me3 at VGF promoter site at 150 uM incubated for 24 hrs by ChIP-qPCR analysis. Type of assay: cell-based. The method, boiled down: (§1)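 About 1×10^7 SH-SY5Y cells given 150 µM compound or DMSO for 24 h, fixed in 1% formaldehyde for 10 min. Chromatin immunoprecipitated overnight-style (12 h, 4 °C) with CDYL or H3K27me3 antibody, captured on Protein A/G beads, washed, decrosslinked at 65 °C. Promoter DNA quantified by qPCR, mean ± S.E.M. of triplicate experiments, Student's t-test.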
In general terms: In qPCR the cycle at which signal appears reflects the starting amount.

Assay [2] addresses T2, Chromodomain Y-like protein (Mus musculus) (UniProt Q9WTK2).
T2 sequence (whole entry): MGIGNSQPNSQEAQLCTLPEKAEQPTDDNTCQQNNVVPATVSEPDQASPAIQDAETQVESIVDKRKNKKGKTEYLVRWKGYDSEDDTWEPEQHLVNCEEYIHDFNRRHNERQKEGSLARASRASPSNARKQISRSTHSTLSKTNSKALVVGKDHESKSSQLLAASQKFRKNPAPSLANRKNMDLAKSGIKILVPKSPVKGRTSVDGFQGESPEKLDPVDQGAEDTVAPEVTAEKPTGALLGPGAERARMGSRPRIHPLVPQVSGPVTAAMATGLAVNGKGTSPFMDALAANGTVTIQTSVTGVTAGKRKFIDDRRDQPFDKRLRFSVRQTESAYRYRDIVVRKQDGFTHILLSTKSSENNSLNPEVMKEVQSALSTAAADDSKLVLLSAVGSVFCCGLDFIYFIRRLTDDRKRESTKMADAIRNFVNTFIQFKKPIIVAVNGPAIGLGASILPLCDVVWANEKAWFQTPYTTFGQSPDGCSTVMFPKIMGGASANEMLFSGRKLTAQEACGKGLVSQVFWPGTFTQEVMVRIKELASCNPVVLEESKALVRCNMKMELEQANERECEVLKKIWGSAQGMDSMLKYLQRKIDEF
Description: Inhibition of CDYL in C57BL/6 mouse hippocampal neurons assessed as induction of dendritic branching at 150 uM incubated for 24 hrs by DAPI staining confocal microscopic method. The method, boiled down: (§2)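 Mouse hippocampal or cortical neurons on poly-D-lysine given 150 µM compound or DMSO at DIV 5 for 24 h, then fixed in 4% PFA. Stained for MAP2 with DAPI nuclei and imaged by confocal microscopy. Dendrite crossings counted by Sholl analysis at 10 µm intervals. Mean ± S.E.M. of triplicates, Student's t-test.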

The target of assay [3] is T1, Chromodomain Y-like protein (Homo sapiens). Put plainly: Inhibition of CDYL in human HEK293T cells assessed as increase in MYT1 mRNA expression at 50 to 200 uM incubated for 24 hrs by RT-qPCR analysis. Format: cell-based. Summed up: (§3)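 SH-SY5Y or HEK-293T cells grown in DMEM with 10% FBS and treated with compound for 24 h. mRNA quantified by SYBR green RT-qPCR after DNase treatment, 2^-ΔΔCt method with GAPDH as reference, relative to DMSO. Mean ± S.E.M. of triplicate experiments, Student's t-test.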

Assay [4] shares this target. Description: Inhibition of CDYL in human SH-SY5Y cells assessed as decrease in enrichment of CDYL at BDNF promoter site at 150 uM incubated for 24 hrs by ChIP-qPCR analysis. Format: cell-based. The method, boiled down:
as §1

For assay [5], the target named is T3, Chromodomain Y-like protein (Homo sapiens, UniProt Q9Y232).
T3 sequence (Q9Y232 whole entry): T1 sequence (whole entry)
Description: Binding affinity to recombinant human N-terminal GST-tagged CDYL (1 to 60 residues) expressed in Escherichia coli […] by SPR analysis. Summed up:
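GST-tagged chromodomain expressed in E. coli BL21 with 0.2 mM IPTG at 28 °C for 6 h. Purified on GSTrap, tag removed with PreScission protease. Amine-coupled to CM5 chip at pH 4.0–4.5 (5000–10000 RU). Compound run as a 1.5- or 2-fold series from 100 µM in PBSP with 5% DMSO, 25 °C, 30 µL/min, 60 s association and 60 s dissociation.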
Background: In SPR one partner is held on a chip, and binding of the other changes the refractive index at the surface.

Assay [6] has as its target T2, Chromodomain Y-like protein (Mus musculus). Put plainly: Inhibition of CDYL in C57BL/6 mouse cortical neurons as increase in VGF mRNA expression at 150 uM incubated for 24 hrs by RT-qPCR analysis. Summed up:
(§4)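 Mouse cortical or hippocampal neurons, dissociated with trypsin and kept in Neurobasal/B27, treated with 150 µM compound for 24 h. mRNA measured by SYBR green RT-qPCR with the 2^-ΔΔCt method, GAPDH as reference, relative to DMSO. Mean ± S.E.M. of triplicate experiments, Student's t-test.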

Assay [7] addresses T1, Chromodomain Y-like protein (Homo sapiens). Put plainly: Binding affinity to CDYL in human SH-SY5Y cells assessed as increase in protein thermal stability at 150 uM incubated for 10 mins at room temperature followed by exposure to 40 to 67 degC for 4 mins followed by cooling for 3 mins at room temperature by CETSA. Format: cell-based. Summed up: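 SH-SY5Y cells freeze-thawed three times in liquid nitrogen, lysate diluted with PBS, given 150 µM compound or DMSO for 10 min at room temperature. Aliquots heated at 40–67 °C for 4 min, cooled 3 min, spun at 13,000 g for 10 min at 4 °C. CDYL in the supernatant read by SDS-PAGE and Western blot, bands quantified by densitometry.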

Assay [8] shares this target. Put plainly: Inhibition of CDYL in human HEK293T cells assessed as increase in VGF mRNA expression at 50 to 200 uM incubated for 24 hrs by RT-qPCR analysis. Type of assay: cell-based. The method, boiled down:
as §3

In assay [9] the target is T2, Chromodomain Y-like protein (Mus musculus). Description: Inhibition of CDYL in C57BL/6 mouse cortical neurons assessed as induction of dendritic branching at 150 uM incubated for 24 hrs by DAPI staining confocal microscopic method. Summed up: as §2
Assay [10] shares this target. Put plainly: Inhibition of CDYL in C57BL/6 mouse hippocampal neurons as increase in BDNF mRNA expression at 150 uM incubated for 24 hrs by RT-qPCR analysis. Summed up: as §4

Turning to `O=C(Cn1c(=O)oc2ccccc21)N1CCC(N2CCCC2)CC1`, the inhibition entry in [1] and in assay [4] was “Active” in each case. For the same molecule, the outcome in assay [2], in assay [3], in assay [6], in assay [7], in assay [8] and in assay [9] was Active. In addition, the result in assay [10] was Active. Moreover, the pKd in assay [5] is 6.30.

One may read the pKd as the negative decadic logarithm of the Kd, by convention in mol/L.
